Series [1] has as its system Trypanosoma brucei brucei. The series can be described thus: Antiparasitic activity against bloodstream form of Trypanosoma brucei brucei 427 […] assessed as growth inhibition after 72 hrs by Alamar Blue assay. Type of series: functional, organism-based. A general note: The colour change of resazurin is a common sign of viable cells or microbes.

Series [2] in a line: Selectivity index, ratio of IC50 for macrophages differentiated from human THP1 cells to IC50 for bloodstream form of Trypanosoma brucei brucei 427. Type of series: toxicity, cell-based, THP-1. The settings on record: read-out: Ratio IC50. In short, it runs like this:
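Bloodstream-form T. b. brucei 427 in HMI-9 with 10% heat-inactivated FBS at 37 °C, 5% CO2: about 2,000 cells per well with serial drug dilutions for 72 h, then resazurin 45.5 μM for 4 h, fluorescence ex 528/em 590 nm. THP1-differentiated macrophages at 10⁵ cells/well: 72 h at 37 °C, MTT 4 h, A570 minus 660 nm versus untreated. Both IC50s by linear regression.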

Series [3] has as its system THP-1. The series can be described thus: Cytotoxicity against macrophages differentiated from human THP1 cells assessed as cell viability after 72 hrs by MTT assay. Type of series: cell-based. The settings on record: THP-1, 72 h. In short, it runs like this: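 THP1-differentiated macrophages, 10⁵ cells/well, adhered overnight, then exposed to a compound concentration range for 72 h at 37 °C. MTT at 0.5 mg/mL added for 4 h in the dark, and formazan dissolved in isopropanol. Absorbance read at 570 nm with 660 nm background. Viability given relative to untreated cells, and IC₅₀ from linear regression.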
In general terms: Tetrazolium assays rely on reduction of a dye to a coloured formazan, in cell work by metabolically active cells.

The nature of series [4]: Inhibition of Trypanosoma brucei FolD dehydrogenase activity assessed as formation of 5,10-CH=THF from 5,10-CH2-THF after 5 mins by spectrophotometric analysis. In short, it runs like this: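 Recombinant T. brucei FolD from E. coli BL21 (DE3), Ni²⁺-affinity purified. Assay at 27 °C in 25 mM MOPS pH 7.3 with 30 mM 2-mercaptoethanol, 35 μM mTHF and 1 mM NADP⁺, started with NADP⁺. Reaction stopped at 5 min with an equal volume of 1 M HCl, product read at 350 nm (ε 24.9 mM⁻¹ cm⁻¹). Compounds from 10 mM DMSO stocks, first tested at 0–50–100 μM. Data fitted to a competitive model by linear regression.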

Series [5] can be described thus: Competitive inhibition of recombinant Leishmania major hexahistidine-tagged FolD dehydrogenase activity expressed in Escherichia coli by Michaelis-Menten plot analysis in presence of 5,10-CH2-THF.
The nature of series [6]: Competitive inhibition of Pseudomonas aeruginosa FolD dehydrogenase activity.
[7] abbreviates: Trypanosoma brucei, 427, 72 h, read-out: IC50.

As usually defined, the IC50 is the concentration that inhibits the measured activity by half. Usually Ki stands for a measure of affinity in units of concentration, obtained from inhibition or displacement.

Activity calls are given as the source filed them. The rule behind the calls is not given here.

As to `CCOC(=O)c1ccc(NC(=O)Nc2c(N)nc(N)[nH]c2=O)cc1`, the half-inhibitory concentration (IC50) was 89 µM in series [1] (setting [7]), 97 µM in series [3] and 250 µM in series [4]. For the same molecule, the selectivity ratio in series [2] was found to be 1.1.
For `Nc1nc(N)c(NC(=O)Nc2ccc(C(=O)NCCCC(=O)O)cc2)c(=O)[nH]1`, the IC50 entry in series [1] is “Not Active”; in series [3], 98 µM; in series [4], 213 µM. For the same molecule, the Ki in series [4] was 168 µM.
For the molecule `N=C(N)c1ccc(OCCCCCOc2ccc(C(=N)N)cc2)cc1` [PENTAMIDINE], the IC50 in series [1] (setting [7]) was 0.0016 µM.
For `C[C@H](NC(=O)c1ccc(NC(=O)Nc2c(N)nc(N)[nH]c2=O)cc1)C(=O)O`, the half-maximal inhibitory concentration (IC50) entry in series [1] was “Not Active”; in series [3] it was 113 µM; in series [4], 6.3 µM. For the same molecule, the Ki in series [4] amounted to 3.2 µM.
In the same order, the values of `Nc1nc(N)c(NC(=O)Nc2ccc(C(=O)N[C@@H](CCCC(=O)O)C(=O)O)cc2)c(=O)[nH]1` are “Not Active”, 90 µM, 1 µM and 0.48 µM.
Turning to `Nc1nc(N)c(NC(=O)Nc2ccc(C(=O)N[C@@H](Cc3ccccc3)C(=O)O)cc2)c(=O)[nH]1`, the IC50 entry is “Not Active” in series [1], 94 µM in series [3] and 1.1 µM in series [4]. Also, the Ki in series [4] worked out at 0.54 µM.
As for `Nc1nc2c(c(=O)[nH]1)N1C(=O)N(c3ccc(C(=O)NC(CCC(=O)O)C(=O)O)cc3)CC1CN2` (stereo unspecified), the 50% inhibitory concentration (IC50) in series [1] (setting [7]) is 57 µM; in series [3] it was 103 µM; in series [4], 20 µM. The Ki worked out at 0.105 µM in series [5], 0.03 µM in series [6] and 8.5 µM in series [4]. The selectivity ratio in series [2] turned out to be 1.8.
As to `Nc1nc(N)c(NC(=O)Nc2ccc(C(=O)N[C@@H](Cc3ccc(O)cc3)C(=O)O)cc2)c(=O)[nH]1`, the IC50 entry is “Not Active” in series [1], 77 µM in series [3] and 9.3 µM in series [4]. Further, in series [4], the Ki was found to be 7.3 µM.
As for `Cc1ccc(C(=O)Nc2ccc(S(=O)(=O)O)c3cc(S(=O)(=O)O)cc(S(=O)(=O)O)c23)cc1NC(=O)c1cccc(NC(=O)Nc2cccc(C(=O)Nc3cc(C(=O)Nc4ccc(S(=O)(=O)O)c5cc(S(=O)(=O)O)cc(S(=O)(=O)O)c45)ccc3C)c2)c1`, in series [1], the “growth inhibition (GI)” value is “Active”.
In the case of `CCOC(=O)CC[C@H](NC(=O)c1ccc(NC(=O)Nc2c(N)nc(N)[nH]c2=O)cc1)C(=O)OCC`, the IC50 worked out at 92 µM in series [1] (setting [7]), 205 µM in series [3] and 250 µM in series [4]. For the same molecule, the selectivity ratio in series [2] came out at 2.2.
With `Nc1nc(N)c(NC(=O)Nc2ccc(C(=O)N[C@@H](CCC(=O)O)C(=O)O)cc2)c(=O)[nH]1`, the figures for the 50% inhibitory concentration (IC50) in series [1] (setting [7]), in series [3] and in series [4] were 49 µM, 194 µM and 2.2 µM, respectively. For the same molecule, the selectivity ratio in series [2] worked out at 4. In addition, the Ki in series [4] amounted to 1.1 µM.
Take `Nc1nc(N)c(NC(=O)Nc2ccc(C(=O)O)cc2)c(=O)[nH]1`: the figures for the IC50 in series [1] (setting [7]), in series [3] and in series [4] were 74 µM, 97 µM and 83 µM, respectively. Further, in series [2], the selectivity ratio is 1.3.

The values are drawn from ChEMBL document CHEMBL3621150, “Characterization of 2,4-Diamino-6-oxo-1,6-dihydropyrimidin-5-yl Ureido Based Inhibitors of Trypanosoma brucei FolD and Testing for Antiparasitic Activity” (J Med Chem, 2015).
